Measurements gathered from unrelated publications.
Protocols differ between the studies behind these lines.
Target: Serine/threonine-protein kinase 16 (STK16, Homo sapiens, UniProt O75716)

| SMILES | observed | method | concentration | remaining binding [%] |
| --- | --- | --- | --- | --- |
| CN(C)c1ncc(F)c(-c2cnn3ncccc23)n1 | binding | – | 1 µM | 87 |
| O=C(NCC1CCOCC1)c1n[nH]cc1NC(=O)c1c(F)cccc1F | binding | competition with immobilised ligand | 1 µM | 91 |
| O=C(c1ccc(Nc2ncc(Cl)c(-c3cc4ccccc4s3)n2)cc1)N1CCC(N2CCCC2)CC1 | binding | competition with immobilised ligand | 1 µM | 5.6 |
| COc1cnc(Nc2cccc(S(N)(=O)=O)c2)nc1N1CCN(c2ccccc2)CC1 | binding | competition with immobilised ligand | 1 µM | 57 |
| CCCOc1ccc([C@H]2[C@H](C(=O)O)[C@@H](c3ccc4c(c3)OCO4)CN2CC(=O)Nc2c(CC)cccc2CC)cc1 | cell-free assay | competition with immobilised ligand | 1 µM | 72 |
| c1cncc(-c2cccc(Nc3nccc(NC4CCCCC4)n3)c2)c1 | binding | competition with immobilised ligand | 10 µM | 42 |
| C=CC(=O)N1CCC(C(=O)NCC(=O)N2CCN(c3nc(-c4cnc(N)nc4C(F)F)nc(N4CCOCC4)n3)CC2)CC1 | binding | competition with immobilised ligand | 1 µM | 92 |
| O=C(NCCCN1CCOCC1)c1ccc(Nc2ncc(Cl)c(-c3ccc(Cl)s3)n2)cc1 | binding | competition with immobilised ligand | 1 µM | 1.1 |
| C[C@@H](c1ccc(-n2cnc3c(N)ncnc32)cc1)N1CCc2nn(C)c(Cc3ccccc3)c2C1=O | binding | competition with immobilised ligand | 0.1 µM | 85 |
| CCc1ccccc1C(=O)Nc1n[nH]c2c(C)c(F)c(C3C(C#N)=C(C)N(C)C(C)=C3C#N)cc12 | cell-free assay | competition with immobilised ligand | 1 µM | 79 |
| CN(C)c1nccc(-c2cnc3ncccn23)n1 | binding | – | 1 µM | 92 |
| Nc1ncc2c(n1)-c1c([nH]c3ccc(C#CC4CC4)cc13)CCCC2 | binding | competition with immobilised ligand | 1 µM | 100 |
| CC1CCCN1c1nccc(-c2cnn3ncccc23)n1 (stereo not drawn) | binding | – | 1 µM | 86 |
| CO[C@@H](C)c1c(Nc2ccc([C@H](N(C)C(=O)C3CCS(=O)(=O)CC3)C(F)(F)F)cc2)cnc2cc(Cl)nn12 | cell-free assay | competition with immobilised ligand | 1 µM | 75 |
| O=C(NCCCN1CCOCC1)c1ccc(Nc2nccc(-c3cc4ccccc4s3)n2)cc1 | binding | competition with immobilised ligand | 1 µM | 32 |
| CN(C)c1nccc(-c2cnn3ncccc23)n1 | binding | – | 1 µM | 87 |
| O=C(N1CCS(=O)(=O)CC1)N1C[C@H](c2ccc(OC(F)(F)F)cc2)C[C@H](c2nc(C3CC3)no2)C1 | cell-free assay | competition with immobilised ligand | 1 µM | 100 |
| N[C@H]1CCN(c2nccc(-c3cnn4ncccc34)n2)C1 | binding | – | 1 µM | 91 |
| CCC(=O)N[C@@H]1CC[C@H](C(=O)N(C)c2ccc(-c3nc4ccccc4o3)cc2)C1 | cell-free assay | competition with immobilised ligand | 1 µM | 100 |
| CN(CCCC(F)(F)F)c1nccc(-c2cnn3ncccc23)n1 | binding | – | 1 µM | 79 |
| CN(C)C(=O)Cn1cc(-c2nc([C@@](C)(c3ccc(-c4cnc(N)nc4)cc3)C3CC3)no2)cn1 | cell-free assay | competition with immobilised ligand | 1 µM | 100 |
